ChEMBL document CHEMBL1126731, “Structure-activity relationship studies with symmetric naphthalenesulfonic acid derivatives. Synthesis and influence of spacer and naphthalenesulfonic acid moiety on anti-HIV-1 activity” (J Med Chem, 1993)

Assays:
[1] = tested on: MOLT-4; assay: Inhibition of HIV-1-induced giant cell (syncytia) formation using MOLT-4 cell; assay type: functional, cell-based; settings: Homo sapiens
In short: (§1)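 MOLT-4 cells (5×10^4/well) were cocultured with an equal number of chronically infected MOLT-4/HTLV-III_B cells at various compound concentrations for 24 h. Cell clusters were then broken by gentle pipetting, and giant cells were counted under the microscope.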

[2] = tested on: MT4; assay: Cytotoxicity against HIV-1 in MT-4 cells was evaluated by using a clinical strain (HE); assay type: functional; settings: Homo sapiens
In short: (§2)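 MT-4 cells were infected with the HIV-1 strain named in the line and cultured with the test compound for 4 days. Viable cells were then counted by the MTT method. EC50 is the 50% effective antiviral concentration and CC50 the 50% cytotoxic concentration, each the mean of at least two separate experiments.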

[3] = tested on: MOLT-4; assay: Percentage inhibition of HIV-1-induced giant cell (syncytia) formation using MOLT-4 cell at 0.8 uM; assay type: functional; settings: Homo sapiens; in short: as §1
[4] = tested on: MT4; assay: Antiviral activity against HIV-1 in MT-4 cells was evaluated by using a clinical strain (HE); assay type: functional, cell-based; settings: Homo sapiens; in short: as §2
[5] = tested on: Human immunodeficiency virus 1; assay: Cytotoxicity against HIV-1 (HTLV-IIIB) in MT-4 cells; assay type: functional; settings: Human immunodeficiency virus 1, MT4; in short: as §2
[6] = tested on: MOLT-4; assay: Percentage inhibition of HIV-1-induced giant cell (syncytia) formation using MOLT-4 cell at 100 uM; assay type: functional; settings: Homo sapiens; in short: as §1
[7] = tested on: Human immunodeficiency virus 1; assay: Antiviral activity against HIV-1 (HTLV-IIIB) in MT-4 cells; assay type: functional, organism-based; settings: Human immunodeficiency virus 1, MT4; in short: as §2
[8] = tested on: MOLT-4; assay: Percentage inhibition of HIV-1-induced giant cell (syncytia) formation using MOLT-4 cell at 4 uM; assay type: functional; settings: Homo sapiens; in short: as §1
[9] = tested on: MOLT-4; assay: Percentage inhibition of HIV-1-induced giant cell (syncytia) formation using MOLT-4 cell at 20 uM; assay type: functional; settings: Homo sapiens; in short: as §1
[10] = tested on: MOLT-4; assay: Percentage inhibition of HIV-1-induced giant cell (syncytia) formation using MOLT-4 cell at 500 uM; assay type: functional; settings: Homo sapiens; in short: as §1
[11] = tested on: Human immunodeficiency virus 1; assay: Antiviral concentration against HIV-1 (HTLV-IIIB) in peripheral blood lymphocytes; assay type: functional, organism-based
[12] = tested on: Human immunodeficiency virus 1; assay: Cytotoxic concentration against HIV-1 (HTLV-IIIB) in peripheral blood lymphocytes; assay type: functional

Structure (SMILES) | CC50 [5] | EC50 [7] | further results
O=C(O)c1cc(NS(=O)(=O)c2ccc(-c3ccc(S(=O)(=O)Nc4cc(C(=O)O)c(O)c(S(=O)(=O)O)c4)cc3)cc2)cc(S(=O)(=O)O)c1O | 247 µM | 52.5 µM | IC50 [1]: 37 µM; CC50 [2]: > 100 µM; inhibition at 0.8 µM [3]: 3%; EC50 [4]: 7.5 µM; inhibition at 100 µM [6]: 94%; inhibition at 4 µM [8]: 0%; inhibition at 20 µM [9]: 22%; inhibition at 500 µM [10]: 100%
O=S(=O)(O)c1ccc2cc(OS(=O)(=O)c3ccc(-c4ccc(S(=O)(=O)Oc5cc6ccc(S(=O)(=O)O)cc6cc5S(=O)(=O)O)cc4)cc3)c(S(=O)(=O)O)cc2c1 | > 500 µM | 43 µM | 
O=C(CCCCCC(=O)Nc1ccc(S(=O)(=O)O)c2cccc(S(=O)(=O)O)c12)Nc1ccc(S(=O)(=O)O)c2cccc(S(=O)(=O)O)c12 | > 500 µM | 143 µM | 
O=S(=O)(O)c1ccc2cc(NS(=O)(=O)c3ccc(-c4ccc(S(=O)(=O)Nc5cc6ccc(S(=O)(=O)O)cc6cc5S(=O)(=O)O)cc4)cc3)c(S(=O)(=O)O)cc2c1 | > 500 µM | 41 µM | 
O=S(=O)(O)c1cc(S(=O)(=O)O)c2cc(OS(=O)(=O)c3cccc4c(S(=O)(=O)Oc5ccc6cc(S(=O)(=O)O)cc(S(=O)(=O)O)c6c5)cccc34)ccc2c1 | > 500 µM | > 168 µM | 
O=C(O)c1cc(NS(=O)(=O)c2cc(S(=O)(=O)Nc3cc(C(=O)O)c(O)c(S(=O)(=O)O)c3)cc(S(=O)(=O)Nc3cc(C(=O)O)c(O)c(S(=O)(=O)O)c3)c2)cc(S(=O)(=O)O)c1O | > 500 µM | 11 µM | 
O=S(=O)(O)c1cc(S(=O)(=O)O)c2cc(OS(=O)(=O)c3ccc(-c4ccc(S(=O)(=O)Oc5ccc6cc(S(=O)(=O)O)cc(S(=O)(=O)O)c6c5)cc4)cc3)ccc2c1 | 224 µM | 40 µM | 
O=C(CCC(=O)Nc1ccc(S(=O)(=O)O)c2ccccc12)Nc1ccc(S(=O)(=O)O)c2ccccc12 | > 500 µM | > 500 µM | 
O=C(CCCCCCC(=O)Nc1cc(S(=O)(=O)O)cc2cc(S(=O)(=O)O)cc(O)c12)Nc1cc(S(=O)(=O)O)cc2cc(S(=O)(=O)O)cc(O)c12 [listing 1 of 2 here] | 360 µM | 2.9 µM | IC50 [1]: 6.4 µM; EC50 [11]: 1.3 µM; inhibition at 0.8 µM [3]: 6%; CC50 [12]: 20 µM; inhibition at 100 µM [6]: 100%; inhibition at 4 µM [8]: 31%; inhibition at 20 µM [9]: 96%; inhibition at 500 µM [10]: 100%
O=C(CCCCCCCCCCC(=O)Nc1cc(S(=O)(=O)O)cc2cc(S(=O)(=O)O)cc(O)c12)Nc1cc(S(=O)(=O)O)cc2cc(S(=O)(=O)O)cc(O)c12 | 430 µM | 44 µM | IC50 [1]: 26 µM; CC50 [2]: > 100 µM; inhibition at 0.8 µM [3]: 0%; EC50 [4]: 12.5 µM; inhibition at 100 µM [6]: 100%; inhibition at 4 µM [8]: 11%; inhibition at 20 µM [9]: 40%; inhibition at 500 µM [10]: 100%
Cc1cc(C)c(S(=O)(=O)Nc2cc(C(=O)O)c(O)c(S(=O)(=O)O)c2)c(C)c1S(=O)(=O)Nc1cc(C(=O)O)c(O)c(S(=O)(=O)O)c1 | > 500 µM | 57 µM | 
Nc1ccc(S(=O)(=O)O)c2cccc(S(=O)(=O)O)c12 | > 500 µM | > 500 µM | 
O=S(=O)(O)c1cc(O)c2c(NS(=O)(=O)c3ccc(-c4ccc(S(=O)(=O)Nc5cc(S(=O)(=O)O)cc6cc(S(=O)(=O)O)cc(O)c56)cc4)cc3)cc(S(=O)(=O)O)cc2c1 | 320 µM | 8.3 µM | EC50 [11]: 9.2 µM; CC50 [12]: 38 µM
Nc1ccc2cc(S(=O)(=O)O)cc(S(=O)(=O)O)c2c1 | > 500 µM | > 500 µM | 
O=C(CCCCCCCCCCC(=O)Nc1ccc(S(=O)(=O)O)c2cccc(S(=O)(=O)O)c12)Nc1ccc(S(=O)(=O)O)c2cccc(S(=O)(=O)O)c12 | > 500 µM | 46 µM | 
O=C(CCCCCCCCC(=O)Nc1ccc(S(=O)(=O)O)c2cccc(S(=O)(=O)O)c12)Nc1ccc(S(=O)(=O)O)c2cccc(S(=O)(=O)O)c12 | > 500 µM | 66.5 µM | 
O=C(CCCCCCC(=O)Nc1ccc(S(=O)(=O)O)c2cccc(S(=O)(=O)O)c12)Nc1ccc(S(=O)(=O)O)c2cccc(S(=O)(=O)O)c12 | > 500 µM | 242 µM | 

Structure (SMILES) | CC50 [5] | EC50 [7] | further results
O=C(CCCCCCCCC(=O)Nc1ccc(S(=O)(=O)O)c2ccccc12)Nc1ccc(S(=O)(=O)O)c2ccccc12 | > 500 µM | > 500 µM | 
O=C(CCCCCCC(=O)Nc1ccc(S(=O)(=O)O)c2ccccc12)Nc1ccc(S(=O)(=O)O)c2ccccc12 | > 500 µM | > 500 µM | 
O=S(=O)(O)c1cc(S(=O)(=O)O)c2cc(NS(=O)(=O)c3cccc4c(S(=O)(=O)Nc5ccc6cc(S(=O)(=O)O)cc(S(=O)(=O)O)c6c5)cccc34)ccc2c1 | > 500 µM | 14 µM | 
O=S(=O)(O)c1cc(S(=O)(=O)O)c2cc(NS(=O)(=O)c3ccc(-c4ccc(S(=O)(=O)Nc5ccc6cc(S(=O)(=O)O)cc(S(=O)(=O)O)c6c5)cc4)cc3)ccc2c1 | > 500 µM | 29.5 µM | IC50 [1]: 29 µM; CC50 [2]: > 100 µM; inhibition at 0.8 µM [3]: 6%; EC50 [4]: 8.1 µM; inhibition at 100 µM [6]: 100%; inhibition at 4 µM [8]: 21%; inhibition at 20 µM [9]: 34%; inhibition at 500 µM [10]: 100%
O=C(Nc1ccc(S(=O)(=O)O)c2cccc(S(=O)(=O)O)c12)c1ccc(C(=O)Nc2ccc(S(=O)(=O)O)c3cccc(S(=O)(=O)O)c23)cc1 | > 500 µM | > 197 µM | 
O=C(O)c1cc(NS(=O)(=O)c2cccc3c(S(=O)(=O)Nc4cc(C(=O)O)c(O)c(S(=O)(=O)O)c4)cccc23)cc(S(=O)(=O)O)c1O | > 500 µM | 52.5 µM | 
O=C(CCCCCCCCC(=O)Nc1cc(S(=O)(=O)O)cc2cc(S(=O)(=O)O)cc(O)c12)Nc1cc(S(=O)(=O)O)cc2cc(S(=O)(=O)O)cc(O)c12 [listing 1 of 2 here] | > 100 µM | 3.9 µM | IC50 [1]: 29 µM; inhibition at 0.8 µM [3]: 0%; inhibition at 100 µM [6]: 100%; inhibition at 4 µM [8]: 30%; inhibition at 20 µM [9]: 35%; inhibition at 500 µM [10]: 100%
O=S(=O)(O)c1cccc2ccc(OS(=O)(=O)c3cccc4c(S(=O)(=O)Oc5ccc6cccc(S(=O)(=O)O)c6c5)cccc34)cc12 | 144 µM | > 55 µM | 
O=S(=O)(O)c1cccc2ccc(OS(=O)(=O)c3ccc(-c4ccc(S(=O)(=O)Oc5ccc6cccc(S(=O)(=O)O)c6c5)cc4)cc3)cc12 | 100 µM | > 100 µM | 
Nc1cc(S(=O)(=O)O)cc2cc(S(=O)(=O)O)cc(O)c12 | > 529 µM | > 529 µM | 
O=C(CCCCCCC(=O)Nc1cc(S(=O)(=O)O)cc2cc(S(=O)(=O)O)cc(O)c12)Nc1cc(S(=O)(=O)O)cc2cc(S(=O)(=O)O)cc(O)c12 [listing 2 of 2 here] |  |  | CC50 [2]: > 100 µM; EC50 [4]: 2.2 µM
O=C(CCCCCCCCC(=O)Nc1cc(S(=O)(=O)O)cc2cc(S(=O)(=O)O)cc(O)c12)Nc1cc(S(=O)(=O)O)cc2cc(S(=O)(=O)O)cc(O)c12 [listing 2 of 2 here] |  |  | CC50 [2]: > 100 µM; EC50 [4]: 3.9 µM
O=S(=O)(O)c1cc(S(=O)(=O)O)c2cc(O)ccc2c1 | > 500 µM | > 500 µM | 
Nc1ccc(S(=O)(=O)O)c2ccccc12 | > 500 µM | > 500 µM | 
Cc1ccc(C(=O)Nc2ccc(S(=O)(=O)O)c3cc(S(=O)(=O)O)cc(S(=O)(=O)O)c23)cc1NC(=O)c1cccc(NC(=O)Nc2cccc(C(=O)Nc3cc(C(=O)Nc4ccc(S(=O)(=O)O)c5cc(S(=O)(=O)O)cc(S(=O)(=O)O)c45)ccc3C)c2)c1 [SURAMIN HEXASODIUM] | 250 µM | 8.2 µM | 
Cc1ccc(C(=O)Nc2ccc(S(=O)(=O)O)c3cc(S(=O)(=O)O)cc(S(=O)(=O)O)c23)cc1NC(=O)c1cccc(NC(=O)Nc2cccc(C(=O)Nc3cc(C(=O)Nc4ccc(S(=O)(=O)O)c5cc(S(=O)(=O)O)cc(S(=O)(=O)O)c45)ccc3C)c2)c1 [SURAMIN] |  |  | CC50 [2]: 47 µM; EC50 [4]: 8 µM
